Results from ChEMBL document CHEMBL4425103, “Diving into the Water: Inducible Binding Conformations for BRD4, TAF1(2), BRD9, and CECR2 Bromodomains” (J Med Chem, 2016).

Assays:
[1] = biological target: T1, Peregrin (Homo sapiens, UniProt P55201); experiment: Displacement of biotinylated JQ1 analog from recombinant His-tagged BRPF1 (unknown origin) incubated for 10 mins by TR-FRET assay
T1 sequence (P55201 whole entry): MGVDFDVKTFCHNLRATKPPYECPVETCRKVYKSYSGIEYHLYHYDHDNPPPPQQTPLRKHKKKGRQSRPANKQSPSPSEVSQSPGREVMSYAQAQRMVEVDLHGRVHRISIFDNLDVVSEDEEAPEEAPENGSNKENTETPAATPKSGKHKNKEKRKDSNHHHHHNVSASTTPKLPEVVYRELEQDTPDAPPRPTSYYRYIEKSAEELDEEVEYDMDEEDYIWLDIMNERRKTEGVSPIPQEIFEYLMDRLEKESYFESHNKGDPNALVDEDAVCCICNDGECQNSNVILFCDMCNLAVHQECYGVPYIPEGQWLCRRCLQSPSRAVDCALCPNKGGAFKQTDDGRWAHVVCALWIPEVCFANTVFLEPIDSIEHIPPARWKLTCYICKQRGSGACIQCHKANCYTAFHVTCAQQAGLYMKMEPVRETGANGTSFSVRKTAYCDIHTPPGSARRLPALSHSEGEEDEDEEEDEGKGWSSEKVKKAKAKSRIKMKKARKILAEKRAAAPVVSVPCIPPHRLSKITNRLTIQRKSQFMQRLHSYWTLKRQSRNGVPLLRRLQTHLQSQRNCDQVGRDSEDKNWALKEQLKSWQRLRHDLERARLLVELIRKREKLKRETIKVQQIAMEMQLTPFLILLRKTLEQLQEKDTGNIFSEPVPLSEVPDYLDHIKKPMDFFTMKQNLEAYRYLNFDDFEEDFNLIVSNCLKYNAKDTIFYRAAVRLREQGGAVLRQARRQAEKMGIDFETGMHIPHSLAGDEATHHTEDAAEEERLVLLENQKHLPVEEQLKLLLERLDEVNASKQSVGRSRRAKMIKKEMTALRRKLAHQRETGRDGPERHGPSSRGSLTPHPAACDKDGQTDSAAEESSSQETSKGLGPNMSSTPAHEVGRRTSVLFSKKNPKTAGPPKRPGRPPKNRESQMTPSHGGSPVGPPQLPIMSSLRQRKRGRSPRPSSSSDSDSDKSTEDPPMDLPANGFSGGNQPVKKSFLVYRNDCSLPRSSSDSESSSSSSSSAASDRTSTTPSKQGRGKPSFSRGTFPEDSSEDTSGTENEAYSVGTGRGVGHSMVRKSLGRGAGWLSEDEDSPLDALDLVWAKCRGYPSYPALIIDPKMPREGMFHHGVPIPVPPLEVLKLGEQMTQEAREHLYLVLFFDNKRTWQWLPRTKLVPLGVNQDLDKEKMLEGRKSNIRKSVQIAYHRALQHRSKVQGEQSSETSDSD
In short: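 Bromodomain, then biotinylated ligand, each added with 10 min incubation. Anti-His europium (0.2 nM) plus streptavidin-APC followed for 40 min. 10-point titrations in duplicate, at least 2 independent runs.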

[2] = biological target: T2, Bromodomain-containing protein 4 (Homo sapiens, UniProt O60885); experiment: Inhibition of recombinant His-tagged BRD4 bromodomain2 (unknown origin) using biotinylated ligand incubated for 10 mins by TR-FRET assay
[3] = biological target: T3, Transcription initiation factor TFIID subunit 1 (Homo sapiens, UniProt P21675); experiment: Inhibition of recombinant His-tagged TAF1 isoform-1 (unknown origin) using biotinylated ligand incubated for 10 mins by TR-FRET assay
T3 sequence (P21675 whole entry, canonical isoform): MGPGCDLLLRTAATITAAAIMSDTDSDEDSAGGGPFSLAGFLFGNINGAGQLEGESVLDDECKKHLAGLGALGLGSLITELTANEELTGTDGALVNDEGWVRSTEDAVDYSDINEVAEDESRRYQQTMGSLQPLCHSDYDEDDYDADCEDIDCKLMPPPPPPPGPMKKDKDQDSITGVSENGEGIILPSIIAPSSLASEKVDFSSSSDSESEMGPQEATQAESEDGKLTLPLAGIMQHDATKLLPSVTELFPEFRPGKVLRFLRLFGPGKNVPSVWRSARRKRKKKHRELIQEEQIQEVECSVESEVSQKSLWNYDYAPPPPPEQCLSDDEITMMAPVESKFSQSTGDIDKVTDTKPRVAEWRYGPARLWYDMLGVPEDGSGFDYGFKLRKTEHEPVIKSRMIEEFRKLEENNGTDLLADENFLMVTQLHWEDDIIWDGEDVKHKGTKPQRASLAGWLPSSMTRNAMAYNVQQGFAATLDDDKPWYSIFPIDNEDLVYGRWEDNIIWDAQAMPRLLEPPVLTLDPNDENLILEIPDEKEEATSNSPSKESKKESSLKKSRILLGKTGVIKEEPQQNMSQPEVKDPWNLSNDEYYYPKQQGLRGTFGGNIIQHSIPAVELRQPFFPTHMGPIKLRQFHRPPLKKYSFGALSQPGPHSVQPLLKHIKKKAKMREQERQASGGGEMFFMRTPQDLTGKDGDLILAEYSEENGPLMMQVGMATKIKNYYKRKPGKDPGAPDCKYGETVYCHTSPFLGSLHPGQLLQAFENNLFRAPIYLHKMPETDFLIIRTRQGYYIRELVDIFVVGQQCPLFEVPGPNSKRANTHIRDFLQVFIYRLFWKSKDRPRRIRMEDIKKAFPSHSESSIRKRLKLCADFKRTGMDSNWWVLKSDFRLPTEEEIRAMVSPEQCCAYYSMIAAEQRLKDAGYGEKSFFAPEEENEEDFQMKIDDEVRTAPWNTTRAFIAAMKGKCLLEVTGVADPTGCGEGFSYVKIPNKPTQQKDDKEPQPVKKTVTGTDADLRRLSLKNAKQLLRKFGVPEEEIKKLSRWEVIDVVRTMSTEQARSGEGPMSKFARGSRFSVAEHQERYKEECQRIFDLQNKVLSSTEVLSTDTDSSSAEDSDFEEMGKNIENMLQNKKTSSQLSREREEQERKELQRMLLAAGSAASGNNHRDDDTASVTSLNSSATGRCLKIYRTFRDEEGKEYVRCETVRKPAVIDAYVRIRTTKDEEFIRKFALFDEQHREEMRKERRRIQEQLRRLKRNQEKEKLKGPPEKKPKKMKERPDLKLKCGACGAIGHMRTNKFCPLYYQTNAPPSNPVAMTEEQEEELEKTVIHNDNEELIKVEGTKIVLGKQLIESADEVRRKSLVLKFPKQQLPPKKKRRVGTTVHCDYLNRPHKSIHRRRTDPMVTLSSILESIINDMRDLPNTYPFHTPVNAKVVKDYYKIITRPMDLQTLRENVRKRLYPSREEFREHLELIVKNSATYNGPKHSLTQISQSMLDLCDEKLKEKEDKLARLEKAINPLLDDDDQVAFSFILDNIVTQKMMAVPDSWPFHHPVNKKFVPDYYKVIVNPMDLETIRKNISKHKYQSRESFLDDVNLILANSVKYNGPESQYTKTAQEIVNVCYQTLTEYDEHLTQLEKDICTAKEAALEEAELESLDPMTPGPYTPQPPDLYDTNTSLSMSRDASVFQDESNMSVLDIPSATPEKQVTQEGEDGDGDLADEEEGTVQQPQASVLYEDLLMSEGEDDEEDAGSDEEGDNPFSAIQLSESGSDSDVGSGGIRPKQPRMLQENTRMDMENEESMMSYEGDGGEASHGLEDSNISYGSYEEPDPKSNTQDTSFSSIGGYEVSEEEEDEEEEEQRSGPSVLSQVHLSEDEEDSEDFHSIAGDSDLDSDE

[4] = biological target: T4, Bromodomain-containing protein 9 (Homo sapiens, UniProt Q9H8M2); experiment: Displacement of biotinylated JQ1 analog from recombinant His-tagged BRD9 (unknown origin) incubated for 10 mins by TR-FRET assay
T4 sequence (Q9H8M2 whole entry): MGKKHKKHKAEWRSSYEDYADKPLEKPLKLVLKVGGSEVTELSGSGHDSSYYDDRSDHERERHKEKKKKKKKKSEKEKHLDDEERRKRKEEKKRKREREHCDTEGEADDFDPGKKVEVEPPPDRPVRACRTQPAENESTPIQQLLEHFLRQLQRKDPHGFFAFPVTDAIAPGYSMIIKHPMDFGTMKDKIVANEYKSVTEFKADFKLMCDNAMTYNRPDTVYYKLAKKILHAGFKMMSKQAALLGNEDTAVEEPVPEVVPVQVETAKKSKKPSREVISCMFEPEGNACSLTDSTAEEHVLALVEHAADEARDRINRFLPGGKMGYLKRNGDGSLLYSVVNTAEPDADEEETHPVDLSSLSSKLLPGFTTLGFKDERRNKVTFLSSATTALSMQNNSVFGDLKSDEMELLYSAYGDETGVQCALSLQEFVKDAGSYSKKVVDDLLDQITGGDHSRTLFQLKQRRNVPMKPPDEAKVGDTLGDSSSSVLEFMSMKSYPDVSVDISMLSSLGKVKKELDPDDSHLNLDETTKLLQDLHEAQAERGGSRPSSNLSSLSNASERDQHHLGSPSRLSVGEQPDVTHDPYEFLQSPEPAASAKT

[5] = biological target: Chromatin remodeling regulator CECR2 (Homo sapiens, UniProt Q9BXF3); experiment: Inhibition of recombinant His-tagged CECR2 (unknown origin) using biotinylated ligand incubated for 10 mins by TR-FRET assay
Chain of Chromatin remodeling regulator CECR2 (Q9BXF3 whole entry): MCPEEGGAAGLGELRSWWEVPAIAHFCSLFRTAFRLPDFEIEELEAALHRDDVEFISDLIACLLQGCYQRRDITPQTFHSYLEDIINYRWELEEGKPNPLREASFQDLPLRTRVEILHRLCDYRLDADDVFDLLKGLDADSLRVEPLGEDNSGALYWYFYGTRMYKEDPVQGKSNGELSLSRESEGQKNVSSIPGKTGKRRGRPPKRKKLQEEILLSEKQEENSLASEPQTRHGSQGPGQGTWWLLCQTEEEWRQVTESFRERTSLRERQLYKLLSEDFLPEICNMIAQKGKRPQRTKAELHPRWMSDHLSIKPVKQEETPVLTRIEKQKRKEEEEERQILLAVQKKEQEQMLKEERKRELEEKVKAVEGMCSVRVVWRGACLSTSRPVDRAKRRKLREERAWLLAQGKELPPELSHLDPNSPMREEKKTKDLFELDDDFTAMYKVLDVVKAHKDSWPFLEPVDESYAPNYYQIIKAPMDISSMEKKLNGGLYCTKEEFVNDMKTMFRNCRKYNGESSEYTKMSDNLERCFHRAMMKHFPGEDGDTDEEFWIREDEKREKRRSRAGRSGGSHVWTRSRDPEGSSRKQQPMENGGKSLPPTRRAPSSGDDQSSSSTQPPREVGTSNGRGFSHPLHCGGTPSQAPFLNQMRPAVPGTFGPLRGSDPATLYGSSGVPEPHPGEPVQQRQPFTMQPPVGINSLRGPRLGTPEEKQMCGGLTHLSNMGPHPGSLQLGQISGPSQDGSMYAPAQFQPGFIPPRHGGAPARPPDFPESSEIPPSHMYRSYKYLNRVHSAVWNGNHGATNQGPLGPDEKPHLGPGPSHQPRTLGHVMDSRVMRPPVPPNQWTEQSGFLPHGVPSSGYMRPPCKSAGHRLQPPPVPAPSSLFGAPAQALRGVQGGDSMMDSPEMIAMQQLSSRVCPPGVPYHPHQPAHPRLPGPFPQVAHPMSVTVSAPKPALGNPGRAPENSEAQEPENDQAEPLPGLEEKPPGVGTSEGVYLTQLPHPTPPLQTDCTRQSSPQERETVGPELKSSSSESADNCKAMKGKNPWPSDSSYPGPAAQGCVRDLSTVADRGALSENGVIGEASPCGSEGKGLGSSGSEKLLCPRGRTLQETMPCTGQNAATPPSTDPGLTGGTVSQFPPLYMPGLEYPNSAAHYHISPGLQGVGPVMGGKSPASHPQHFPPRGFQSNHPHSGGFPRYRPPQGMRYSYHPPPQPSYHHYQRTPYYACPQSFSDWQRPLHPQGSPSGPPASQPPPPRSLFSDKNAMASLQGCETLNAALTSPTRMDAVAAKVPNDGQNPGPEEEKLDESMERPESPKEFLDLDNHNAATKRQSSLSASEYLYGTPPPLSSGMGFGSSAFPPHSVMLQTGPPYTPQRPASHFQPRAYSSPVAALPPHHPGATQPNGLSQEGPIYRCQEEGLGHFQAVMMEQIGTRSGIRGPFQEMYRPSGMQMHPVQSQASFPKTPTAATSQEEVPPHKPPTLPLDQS

[6] = biological target: T2, Bromodomain-containing protein 4; experiment: Inhibition of recombinant His-tagged BRD4 bromodomain1 (unknown origin) using biotinylated ligand incubated for 10 mins by TR-FRET assay
[7] = biological target: T3, Transcription initiation factor TFIID subunit 1; experiment: Inhibition of recombinant His-tagged TAF1 isoform-2 (unknown origin) using biotinylated ligand incubated for 10 mins by TR-FRET assay
[8] = biological target: CREB-binding protein (Homo sapiens, UniProt Q92793); experiment: Displacement of biotinylated JQ1 analog from recombinant His-tagged CBP (unknown origin) incubated for 10 mins by TR-FRET assay

Question: How did the IC50 [1] turn out when `C/C=C/Cn1cc(-c2cccc(C(=O)N(C)C)c2)c2cc[nH]c2c1=O` was run?
Answer: > 20 µM

Question: Which IC50 [1] does the source give for `C=CCCn1cc(-c2cccc(C(=O)N(C)C)c2)c2cc[nH]c2c1=O` here?
Answer: > 20 µM

Question: With `Cn1ccc2cc[nH]c2c1=O` as the molecule, how does the IC50 [2] read?
Answer: 7.5 µM

Question: What about the IC50 [3] of the same molecule?
Answer: 38.9 µM

Question: And the IC50 [4]?
Answer: 13.7 µM

Question: What about the IC50 [5] of the same molecule?
Answer: 42.8 µM

Question: And the IC50 [6]?
Answer: 18.4 µM

Question: What about the IC50 [1] of the same molecule?
Answer: 53.8 µM

Question: And the IC50 [7]?
Answer: 23.7 µM

Question: And the IC50 [8]?
Answer: 11.8 µM
